Experimental data taken from ChEMBL document CHEMBL4304791, “DABMA: A Derivative of ABMA with Improved Broad-Spectrum Inhibitory Activity of Toxins and Viruses” (ACS Med Chem Lett, 2019).
Calls of active or inactive are those of the source. The rule behind the calls is not given here.

Tests used:
A549 [1] = experiment: Inhibition of diphtheria induced toxicity in human A549 cells assessed as protection fold at 30 uM incubated for 20 hrs followed by replacement of [14c]-Leucine containing medium and measured after 4 hrs by liquid scintillation analysis relative to ABMA; type: functional
In short: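 Single-concentration screen: 30 μM compound on A549 cells with increasing DT concentrations, read as protein synthesis inhibition. Protection fold was calculated with ABMA as the positive control.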

A549 [2] = experiment: Inhibition of diphtheria induced toxicity in human A549 cells assessed as protection factor at 0.15 nM incubated for 20 hrs followed by replacement of [14c]-Leucine containing medium and measured after 4 hrs by liquid scintillation analysis relative to untreated control; type: functional
In short: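 A549 cells were incubated with Baf A1 (0.15 nM), DABMA (15 μM), both, or DMSO vehicle before DT was added, with the compounds kept present throughout. Toxin protection was read as protein synthesis and expressed as protection factor.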

A549 [3] = experiment: Cytoprotection activity against diphtheria toxin-induced cytotoxicity against human A549 cells assessed as effect on protein synthesis incubated for 20 hrs followed by replacement of [14c]-Leucine containing medium and measured after 4 hrs by liquid scintillation analysis; type: functional, cell-based
In short: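 A549 cells were incubated with compound and then challenged with increasing DT concentrations. DT cytotoxicity was read as protein synthesis inhibition. Data are mean of duplicate wells ± SD from one representative experiment (n = 3).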

Lyssavirus rabies = experiment: Antiviral activity against RABV infected in BSR cells preincubated for 4 hrs followed by viral infection and further incubated with compounds for 24 hrs by immunostaining-based assay; type: functional, organism-based
In short: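 BSR cells were pretreated 4 h with compound, then infected with RABV (MOI = 14) for 1 h. Cells were washed and kept with compound for 24 h, then fixed and immunostained for the RABV ribonucleocapsid (RNP). Nuclei and RNP images from 15 fields per well (>10,000 cells) were used to calculate percent inhibition.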

A549 [4] = experiment: Induction of lysosomal activation in human A549 cells incubated for 2 hrs by LysoTracker Red staining based confocal microscopic analysis; type: functional, cell-based
In short: (§1)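 A549 cells were pretreated 2 h with compound (30 or 60 μM) or DMSO, then stained with LysoTracker Deep Red (50 nM, 30 min) plus Hoechst. Intensity was read from 3 × 3 fields per well (10,000 cells/well) by imaging reader; mean ± SEM, n = 4; confocal images.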

[5] = Cytotoxicity against human A549 cells assessed as reduction in cell viability incubated for 24 hrs by Alamar blue assay; type: cell-based
In short: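 A549 cytotoxicity by Alamar Blue viability assay; duplicate wells, mean ± SD, one representative experiment (n = 3).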

A549 [6] = experiment: Selectivity index, ratio of CC50 for cytotoxicity against human A549 cells to EC50 for cytoprotective activity in diphtheria-induced cytotoxicity in human A549 cells
A549 [7] = experiment: Induction of lysosomal activation in human A549 cells at 30 uM incubated for 2 hrs by LysoTracker Red staining based confocal microscopic analysis; type: functional, cell-based; in short: as §1
L929 = experiment: Cytoprotective activity in Pseudomonas aeruginosa exotoxin-induced toxicity in mouse L929 cells assessed as protection of protein synthesis after 18 hrs followed by replacement of [14c]-Leucine containing medium and measured after 4 hrs by liquid scintillation analysis by liquid scintillation analysis; type: functional, cell-based
In short: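 L929 cells were intoxicated with increasing doses of Pseudomonas exotoxin A for 18 h with compound (30 μM) or DMSO present. Protein synthesis was measured; duplicate wells, mean ± SD, one representative experiment (n = 3).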

Vero = experiment: Inhibition of TcdB-induced cytotoxicity against African green monkey Vero cells assessed as reduction in toxin-induced cell rounding at 30 uM in presence of TcdB after 4 hrs by inverted microscopic analysis; type: functional, cell-based; conditions: Chlorocebus sabaeus
In short: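 Vero cells were given compound (30 μM) or DMSO, then increasing doses of TcdB for 4 h or TcsL for 16 h. Cell rounding was imaged by inverted microscope. Rounded cells were counted and normalised to total Hoechst-counterstained cells (>100 cells per treatment).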

A549 [8] = experiment: Increase in cholesterol accumulation in human A549 cells at 60 uM incubated for 18 hrs by choelesterol-avid filipin-3 staining based confocal microscopic analysis; type: functional, cell-based
In short: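 A549 cells were treated 18 h with compound or DMSO, fixed, and stained with Filipin III for cholesterol. Confocal imaging; fluorescence quantified in >30 cells (mean ± SEM), unpaired t test versus DMSO.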

A549 [9] = experiment: Induction of lysosomal activation in human A549 cells at 60 uM incubated for 2 hrs by LysoTracker Red staining based confocal microscopic analysis; type: functional, cell-based; in short: as §1

Compound	fold change (FC) (A549 [1])	also measured
O=[N+]([O-])c1cccc(CNC23CC4CC(CC(C4)C2)C3)c1	5.7	
COc1ccc(Br)cc1CNC1CCCCC1	0	
COc1ccc(Br)cc1CNC1CC(C)CCC1C(C)C (stereo not given)	2.2	
CO/C1=C\C(C)=C\[C@@H](C)[C@@H](O)[C@@H](C)C/C(C)=C/C=C/[C@H](OC)[C@@H]([C@@H](C)[C@@H](O)[C@H](C)[C@@]2(O)C[C@@H](O)[C@H](C)[C@@H](C(C)C)O2)OC1=O [BAFILOMYCIN A1]		fold change (FC) (A549 [2]): 5.2; EC50 (A549 [3]): 0.0006 µM
NC(=O)c1ncn([C@@H]2O[C@H](CO)[C@@H](O)[C@H]2O)n1		inhibition (Lyssavirus rabies): Active
CCCCCCCCCNCc1cc(Br)ccc1OC	0.26	
COc1ccc(Br)cc1CN(C(C)=O)C12CC3CC(CC(C3)C1)C2	0.3	Activity (A549 [4]): inactive
COc1ccc(Br)cc1CNc1cccc2ccccc12	0.19	
Cn1c(CNC23CC4CC(CC(C4)C2)C3)cc2ccccc21	0.21	
COc1ccc(Br)cc1/C=N/C12CC3CC(CC(C3)C1)C2	0.05	Activity (A549 [4]): inactive
COc1ccc(Br)cc1CNc1ccccc1	0.19	
COc1ccc(I)cc1CNC12CC3CC(C)(CC(C)(C3)C1)C2	35.1	CC50 at 24 h [5]: 90.8 µM; Ratio CC50/EC50 (A549 [6]): 3.6; EC50 (A549 [3]): 25.1 µM
COc1ccc(Br)cc1CNCCCc1ccccc1	0.52	
CC12CC3CC(C)(C1)CC(NCc1ccc(I)cc1)(C3)C2	12.5	CC50 at 24 h [5]: 137 µM; Ratio CC50/EC50 (A549 [6]): 3.6; EC50 (A549 [3]): 38.3 µM
COc1ccc(Br)cc1CNC12CC3CC(CC(C3)C1)C2		CC50 at 24 h [5]: 277 µM; Activity (A549 [7]): Active; Activity (L929): Active; inhibition (Vero): Active; Ratio CC50/EC50 (A549 [6]): 4.4; inhibition (Lyssavirus rabies): Active; EC50 (A549 [3]): 62.9 µM
Brc1ccc(CNC23CC4CC(CC(C4)C2)C3)cc1	2.3	
CC(N)C12CC3CC(CC(C3)C1)C2.Cl (stereo not given) [RIMANTADINE HYDROCHLORIDE]	0.35	
COc1ccc(Br)cc1CNC(C)(C)C	0	
COc1ccc(Br)cc1CNCc1ccccc1	0	
COc1ccc(Br)cc1CN(C)C12CC3CC(CC(C3)C1)C2	0.52	
NC12CC3CC(CC(C3)C1)C2 [AMANTADINE]	0.3	
CC12CC3CC(C)(C1)CC(N)(C3)C2 [MEMANTINE]	0	
COc1ccc(Br)cc1CN[C@H]1C[C@@H]2CC[C@@]1(C)C2(C)C	0.4	
COc1ccc(Br)cc1CN(C(=O)c1ccccc1)C12CC3CC(CC(C3)C1)C2	0.25	
Cn1c(CNC2C3CC4CC(C3)CC2C4)cc2ccccc21 (stereo not given)	0.21	
Ic1ccc(CNC23CC4CC(CC(C4)C2)C3)cc1	6.6	
COc1cc(I)ccc1CNC12CC3CC(CC(C3)C1)C2	3.6	
COc1ccc(Br)cc1C(=O)NC12CC3CC(CC(C3)C1)C2	0	Activity (A549 [8]): inactive; Activity (A549 [9]): inactive
